Measured values reported in ChEMBL document CHEMBL1165965, “Synthesis and structure-activity relationships of 1,2,3,4-tetrahydropyrido[2,3-b]pyrazines as potent and selective inhibitors of the anaplastic lymphoma kinase” (Bioorg Med Chem, 2010).

Experiments:
[1] = target: T1, Phosphatidylinositol 3-kinase C2 domain-containing subunit gamma (Homo sapiens) (UniProt O75747); experiment: Inhibition of PIK3C2G at 1 uM
T1 sequence (whole entry): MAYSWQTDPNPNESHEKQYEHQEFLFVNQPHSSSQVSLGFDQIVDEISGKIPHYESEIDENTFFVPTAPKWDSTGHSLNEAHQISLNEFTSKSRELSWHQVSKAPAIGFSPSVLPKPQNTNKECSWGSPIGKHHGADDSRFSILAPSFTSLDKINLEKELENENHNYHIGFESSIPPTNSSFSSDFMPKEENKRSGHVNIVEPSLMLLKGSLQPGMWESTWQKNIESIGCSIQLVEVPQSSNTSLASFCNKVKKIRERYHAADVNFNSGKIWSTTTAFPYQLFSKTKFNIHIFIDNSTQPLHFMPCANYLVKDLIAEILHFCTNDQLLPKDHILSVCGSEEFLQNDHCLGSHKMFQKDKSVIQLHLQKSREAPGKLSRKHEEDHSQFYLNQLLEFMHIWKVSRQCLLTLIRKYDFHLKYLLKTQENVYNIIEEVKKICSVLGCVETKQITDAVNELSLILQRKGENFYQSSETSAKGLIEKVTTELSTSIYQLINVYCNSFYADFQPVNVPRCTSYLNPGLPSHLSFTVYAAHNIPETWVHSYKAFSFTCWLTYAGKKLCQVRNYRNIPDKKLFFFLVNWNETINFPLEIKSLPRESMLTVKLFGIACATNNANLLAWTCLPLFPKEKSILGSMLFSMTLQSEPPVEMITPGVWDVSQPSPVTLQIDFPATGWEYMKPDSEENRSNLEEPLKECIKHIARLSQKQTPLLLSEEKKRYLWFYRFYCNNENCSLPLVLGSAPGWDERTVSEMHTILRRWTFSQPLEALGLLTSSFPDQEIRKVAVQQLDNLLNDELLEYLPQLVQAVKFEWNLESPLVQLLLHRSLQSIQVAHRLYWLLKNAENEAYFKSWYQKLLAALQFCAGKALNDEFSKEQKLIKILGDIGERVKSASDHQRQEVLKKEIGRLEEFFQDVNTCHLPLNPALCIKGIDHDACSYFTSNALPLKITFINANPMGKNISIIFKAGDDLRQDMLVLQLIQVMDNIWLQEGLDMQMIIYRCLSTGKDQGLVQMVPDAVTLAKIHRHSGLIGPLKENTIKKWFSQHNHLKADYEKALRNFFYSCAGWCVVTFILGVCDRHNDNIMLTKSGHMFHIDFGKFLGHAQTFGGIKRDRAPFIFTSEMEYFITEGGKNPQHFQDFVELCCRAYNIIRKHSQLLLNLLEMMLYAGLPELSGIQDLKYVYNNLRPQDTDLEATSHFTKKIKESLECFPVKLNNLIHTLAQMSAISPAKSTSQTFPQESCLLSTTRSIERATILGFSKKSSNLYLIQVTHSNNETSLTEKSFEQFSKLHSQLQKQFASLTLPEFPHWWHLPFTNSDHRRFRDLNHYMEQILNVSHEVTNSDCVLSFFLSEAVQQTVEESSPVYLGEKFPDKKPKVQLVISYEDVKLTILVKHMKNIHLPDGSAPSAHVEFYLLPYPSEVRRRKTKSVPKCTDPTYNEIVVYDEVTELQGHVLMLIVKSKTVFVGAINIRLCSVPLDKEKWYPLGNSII

[2] = target: Phosphatidylinositol 4-phosphate 5-kinase type-1 alpha (Homo sapiens) (UniProt Q99755); experiment: Inhibition of PIP5K1A at 1 uM
Sequence of Phosphatidylinositol 4-phosphate 5-kinase type-1 alpha (Homo sapiens) (Q99755 whole entry, the tested form may be a part): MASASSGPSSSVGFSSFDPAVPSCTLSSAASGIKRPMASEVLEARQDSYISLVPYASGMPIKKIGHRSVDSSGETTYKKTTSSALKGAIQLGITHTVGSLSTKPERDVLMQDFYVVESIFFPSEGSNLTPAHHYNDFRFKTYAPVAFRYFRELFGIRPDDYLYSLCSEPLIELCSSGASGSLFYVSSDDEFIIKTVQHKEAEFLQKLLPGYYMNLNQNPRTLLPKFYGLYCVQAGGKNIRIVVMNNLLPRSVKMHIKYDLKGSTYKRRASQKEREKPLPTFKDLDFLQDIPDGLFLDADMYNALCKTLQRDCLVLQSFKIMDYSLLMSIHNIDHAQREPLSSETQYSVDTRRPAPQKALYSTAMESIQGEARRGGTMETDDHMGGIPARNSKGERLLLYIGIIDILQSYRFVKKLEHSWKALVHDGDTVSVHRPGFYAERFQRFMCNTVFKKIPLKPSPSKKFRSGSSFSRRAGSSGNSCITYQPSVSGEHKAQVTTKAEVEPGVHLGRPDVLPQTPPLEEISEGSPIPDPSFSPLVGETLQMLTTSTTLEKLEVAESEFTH

[3] = target: T2, Discoidin domain-containing receptor 2 (Homo sapiens) (UniProt Q16832); experiment: Inhibition of DDR2 at 1 uM
T2 sequence (whole entry): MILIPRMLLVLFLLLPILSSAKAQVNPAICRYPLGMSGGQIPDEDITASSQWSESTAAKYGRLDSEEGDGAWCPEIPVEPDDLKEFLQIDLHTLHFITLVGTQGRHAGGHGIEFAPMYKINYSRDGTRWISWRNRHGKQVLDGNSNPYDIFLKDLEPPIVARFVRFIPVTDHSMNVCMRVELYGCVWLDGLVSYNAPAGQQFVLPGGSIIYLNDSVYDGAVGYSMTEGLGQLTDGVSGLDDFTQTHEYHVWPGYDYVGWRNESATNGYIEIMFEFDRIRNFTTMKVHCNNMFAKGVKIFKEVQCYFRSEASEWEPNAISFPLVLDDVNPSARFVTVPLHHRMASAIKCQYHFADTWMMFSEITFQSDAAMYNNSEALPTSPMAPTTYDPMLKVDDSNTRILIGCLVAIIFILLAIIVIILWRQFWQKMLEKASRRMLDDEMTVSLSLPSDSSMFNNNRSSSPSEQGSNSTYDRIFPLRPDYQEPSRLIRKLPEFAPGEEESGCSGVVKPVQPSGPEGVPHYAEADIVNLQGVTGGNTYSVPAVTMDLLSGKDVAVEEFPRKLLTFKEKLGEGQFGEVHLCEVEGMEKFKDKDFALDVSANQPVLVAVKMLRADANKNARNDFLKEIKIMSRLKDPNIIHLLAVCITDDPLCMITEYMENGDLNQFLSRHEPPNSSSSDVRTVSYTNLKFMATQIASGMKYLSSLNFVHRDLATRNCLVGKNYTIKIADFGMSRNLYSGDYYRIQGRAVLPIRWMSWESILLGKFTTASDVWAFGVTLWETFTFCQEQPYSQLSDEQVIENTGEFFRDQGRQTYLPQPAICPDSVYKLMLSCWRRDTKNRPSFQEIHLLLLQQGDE

[4] = target: Epidermal growth factor receptor (Homo sapiens) (UniProt P00533); experiment: Inhibition of EGFR at 1 uM
Sequence of Epidermal growth factor receptor (Homo sapiens) (P00533 whole entry): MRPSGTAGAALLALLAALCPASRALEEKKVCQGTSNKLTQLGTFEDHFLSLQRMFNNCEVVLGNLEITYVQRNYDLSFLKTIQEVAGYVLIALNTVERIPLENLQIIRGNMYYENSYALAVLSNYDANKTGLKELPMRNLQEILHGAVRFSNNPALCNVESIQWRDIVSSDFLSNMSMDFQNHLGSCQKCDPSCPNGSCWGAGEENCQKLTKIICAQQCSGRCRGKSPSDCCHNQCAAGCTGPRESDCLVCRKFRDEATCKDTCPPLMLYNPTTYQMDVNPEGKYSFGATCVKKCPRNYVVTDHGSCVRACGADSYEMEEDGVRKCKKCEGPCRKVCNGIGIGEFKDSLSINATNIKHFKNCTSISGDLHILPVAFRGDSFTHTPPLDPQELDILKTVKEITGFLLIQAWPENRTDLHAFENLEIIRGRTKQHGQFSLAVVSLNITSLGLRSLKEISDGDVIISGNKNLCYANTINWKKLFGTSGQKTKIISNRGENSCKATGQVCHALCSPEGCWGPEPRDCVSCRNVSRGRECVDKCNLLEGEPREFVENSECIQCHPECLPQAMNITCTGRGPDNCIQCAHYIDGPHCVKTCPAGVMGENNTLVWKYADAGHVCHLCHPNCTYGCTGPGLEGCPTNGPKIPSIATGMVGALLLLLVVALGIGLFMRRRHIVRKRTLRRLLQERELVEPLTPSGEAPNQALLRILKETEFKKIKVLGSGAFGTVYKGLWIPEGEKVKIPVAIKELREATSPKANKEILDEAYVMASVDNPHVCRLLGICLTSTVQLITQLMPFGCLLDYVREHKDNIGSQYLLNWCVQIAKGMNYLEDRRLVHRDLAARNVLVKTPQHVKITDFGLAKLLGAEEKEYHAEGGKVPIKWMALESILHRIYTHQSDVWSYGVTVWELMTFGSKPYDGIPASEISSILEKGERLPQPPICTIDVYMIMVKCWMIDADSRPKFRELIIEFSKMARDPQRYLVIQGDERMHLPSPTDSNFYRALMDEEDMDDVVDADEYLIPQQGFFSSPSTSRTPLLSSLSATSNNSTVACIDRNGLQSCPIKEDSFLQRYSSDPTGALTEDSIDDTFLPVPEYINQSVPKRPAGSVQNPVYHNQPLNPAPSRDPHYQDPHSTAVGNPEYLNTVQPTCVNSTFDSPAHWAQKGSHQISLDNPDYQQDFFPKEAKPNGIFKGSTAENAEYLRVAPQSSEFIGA
How it was run: (§1)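 Single-concentration screen using Ambit Bioscience KINOMEscan technology across a panel of 250–400 kinases. Per-kinase inhibition from this screen was summarized as S(90), the fraction of kinases inhibited by more than 90%.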

[5] = target: Mitogen-activated protein kinase 1 (Homo sapiens) (UniProt P28482); experiment: Inhibition of ERK2 at 1 uM; how it was run: as §1
Sequence of Mitogen-activated protein kinase 1 (Homo sapiens) (P28482 whole entry): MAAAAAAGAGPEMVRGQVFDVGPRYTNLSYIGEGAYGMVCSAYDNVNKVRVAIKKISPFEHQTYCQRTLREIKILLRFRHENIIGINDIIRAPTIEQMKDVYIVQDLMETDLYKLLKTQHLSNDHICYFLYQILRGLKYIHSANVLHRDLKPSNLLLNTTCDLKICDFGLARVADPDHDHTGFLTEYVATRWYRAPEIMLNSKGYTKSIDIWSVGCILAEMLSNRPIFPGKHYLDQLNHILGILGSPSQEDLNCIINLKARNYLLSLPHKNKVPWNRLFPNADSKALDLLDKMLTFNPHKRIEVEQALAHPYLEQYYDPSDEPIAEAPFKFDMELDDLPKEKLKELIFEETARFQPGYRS

inhibition [1] [%]	inhibition [2] [%]	inhibition [3] [%]	inhibition [4] [%]	inhibition [5] [%]	SMILES
< 50	< 50	< 50	< 50	< 50	CC(=O)N1CCN(c2cc(-c3cnc4c(c3)N(Cc3cc(Cl)ccc3C(F)(F)F)CCN4)ccn2)CC1
	< 50		< 50	< 50	O=C(O)c1ccc(-c2cnc3c(c2)N(Cc2cc(Cl)ccc2C(F)(F)F)CCN3)cc1
	< 50		< 50	< 50	O=C(c1ccc(-c2cnc3c(c2)N(Cc2cc(Cl)ccc2C(F)(F)F)CCN3)cc1)N1CCCCC1
< 50	< 50	< 50	< 50	< 50	CN1CCN(c2ccc(-c3cnc4c(c3)N(Cc3cc(Cl)ccc3C(F)(F)F)CCN4)cn2)CC1
< 50	< 50	< 50	< 50	< 50	CN1CCN(c2ccc(-c3cnc4c(c3)N(Cc3cc(F)ccc3F)CCN4)cn2)CC1
< 50	< 50	< 50	< 50	< 50	CN1CCN(c2ccc(-c3cnc4c(c3)N(Cc3cc(Cl)ccc3Cl)CCN4)cn2)CC1
	< 50	< 50	< 50	< 50	COC1CCN(C(=O)c2ccc(-c3cnc4c(c3)N(Cc3cc(Cl)ccc3C(F)(F)F)CCN4)cc2)CC1
< 50	< 50	< 50	< 50	< 50	CN1CCN(c2ccc(-c3cnc4c(c3)N(Cc3c(F)ccc(F)c3Cl)CCN4)cn2)CC1
< 50	< 50	< 50	< 50	< 50	FC(F)(F)c1ccc(Cl)cc1CN1CCNc2ncc(-c3ccnc(N4CCNCC4)c3)cc21
	< 50	< 50	< 50	< 50	O=C(c1ccc(-c2cnc3c(c2)N(Cc2cc(Cl)ccc2C(F)(F)F)CCN3)cc1)N1CCC(N2CCCC2)CC1
